Screening results (PubChem)
Hits are enriched below; roughly 2.2% of the tested compounds scored in any of these assays.
PglD DTNB = PglD (C. jejuni) enzyme inhibition | purified PglD enzyme, DTNB colorimetric CoA detection | inhibition, % at 12.5 µM | hit rate 0.098% among 360,000 | AID 602405; in the data active = inhibition above about 16%, passing the limit was not always enough; inconclusive = no clear call, values can overlap the other calls
rRNA inh HTS = inhibits bacterial ribosomal RNA function over humanized ribosomes. E. coli WT GFP vs humanized-ribosome RFP mutants, fluorescence, 24 h; hits give low values; DMSO median 0, no signal -100. GFP signal change (wild-type ribosome), % (no concentration beside the values). hit rate 1.6% among 350,000;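 active = significant combined selectivity score with lowered wild-type GFP, culture density cut under 30%, mutant RFP and density less affected; inactive = any of these conditions unmet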
SUMO Mot1 rescue = blocks SUMOylation pathway, rescuing yeast Mot1-301 growth; S. cerevisiae Mot1-301 growth rescue, ATP luminescence, 38.5C; percent above DMSO median, 100 means doubled; growth rescue, % at 18.8 µM; hit rate 1% among 320,000;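 active = every valid replicate shows activation above 250% relative to neutral control wells; inactive = the rest, any valid replicate at or below 250%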;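 note: OY570 slx delta 5 strain wells were the positive control but not used for scaling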
Yeast superoxide = lowers age-related superoxide in aged yeast cells; S. cerevisiae aged cells, superoxide DHE fluorescence; hits give low values; superoxide response (% of plate mean), % at 10 µM; hit rate 0.18% among 330,000;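 active = superoxide response under a set limit, about three screen SD below normal, cut at about 65% in these data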;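 note: yeast aged for seven days with compound at 30 °C before DHE staining; 100% = average MFI of all compound-treated wells on the plate with controls excluded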
Cneo AK release = Cryptococcus neoformans lysis via adenylate kinase release; C. neoformans lysis, adenylate kinase release luminescence, 4 h; normalised: neutral wells 0, clomiphene wells 100; lysis activity, % at 15 µM; hit rate 0.2% among 360,000;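 active = mean lysis activity across replicates of at least 80%, whatever share of replicates individually reach that level; inactive = mean lysis activity below 80%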
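Test system: log-phase Cryptococcus neoformans yeast cells. Input: 5 × 10^6 yeast cells/mL. Medium: fresh YPD growth medium. Doses: single dose. Incubation: static 4 h at 37 °C with compound, 1 h detection. Measured by: luminescent adenylate kinase detection reagent. Read-out: signal increase indicating cell lysis. Benchmarks: Clomiphene.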
AID977621 = growth inhibition of wild-type GFP E. coli, dose response, H69 mutant RFP, cherry-pick; AID 977621; shares compounds with rRNA inh HTS; activity change, negative = inhibition at 50 µM; E. coli wild-type GFP strain growth, fluorescence, 24 h; 1,900 tested, under 10 active;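 active = Wild-type ribosome reporter drop at least double the humanized mutant ribosome reporter drop, growth loss under a set limit; inconclusive = no clear call, values can overlap the other calls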;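 note: wild-type GFP and H69 mutant RFP strains grown together 50/50 in each well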
AID977628 = growth of wild-type and h24-humanized E. coli strains – h24 mutant RFP vs wild-type GFP, cherry-pick, dose response. shares compounds with rRNA inh HTS. E. coli WT GFP strain growth, fluorescence, 24 h. activity change, negative = inhibition at 50 µM. 1,900 tested, under 10 active. AID 977628;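 active = compound lowering the normal-ribosome reporter at least twice as much as the humanized-ribosome reporter, growth loss under a set limit; inconclusive = no clear call, values can overlap the other calls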;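 note: wild-type GFP and h24 humanized RFP strains co-cultured 1 to 1 per well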
Numbers without * were called inactive; ? = inconclusive; . = not tested or not shown.

SMILES	PglD DTNB	rRNA inh HTS	SUMO Mot1 rescue	Yeast superoxide	Cneo AK release	AID977621	AID977628
COc1ccc(C[C@@H]2CCc3cnnn3COC[C@@H](Cc3ccccc3)NC2=O)cc1	.	1.5	.	.	-0.5	.	.
CN(CC(=O)Nc1ccc(F)cc1)C(=O)COc1ccc([N+](=O)[O-])cc1Cl	-8.8	-23.8*	-21.8	110.9	-1.7	-16.4	-6.83
COc1ccc(C(=O)n2cnc3ccccc32)cc1[N+](=O)[O-]	-0.8	-27.1*	12.2	99.6	5.7	5.43	4.37
C[C@@H]1CN([C@@H](C)CO)C(=O)c2cccc(NS(=O)(=O)c3ccc(F)cc3)c2O[C@@H]1CN(C)S(=O)(=O)c1ccc(Cl)cc1	-3.2	-4.2	.	.	4.3	.	.
C[C@@H]1CN([C@@H](C)CO)C(=O)c2cc(NS(C)(=O)=O)ccc2O[C@H]1CN(C)C(=O)Nc1cccc2ccccc12	3.3	2.7	.	.	44.8	.	.
CCCN1C(=O)C(O)(c2c(C)[nH]c3ccccc23)c2ccccc21 (stereo not given)	12.6	-18.3*	-9.8	101.9	-6.7	-4.71	-5.56
O=C(CSc1nnc(-c2ccc(Br)cc2)o1)Nc1cccc(C(=O)O)c1	6.6	-1.3	-22.5	104.8	-0.5	.	.
CCOc1ccc2oc(-c3ccccc3)c(C(=O)N(C)C)c2c1	5.5	-25.5*	25.6	114.9	-1.5	-0.573	-8.54
CC(=O)Nc1ccc2nc3ccccc3nc2c1	.	-26.0*	5.2	52.0*	.	-17.3	.
O=C(NCc1ccc2c(c1)OCO2)C1CCCN1S(=O)(=O)c1ccc(Cl)cc1 (stereo not given)	.	-19.0*	.	98.9	.	-24.2	.
C#CCOc1nc(Nc2cccc([N+](=O)[O-])c2)nc(OCC#C)n1	5.9	-17.6*	256.3	99.8	2.7	-10.7	-2.5
O=[N+]([O-])c1ccc(NCCNCCOc2nonc2-c2ccccc2)c([N+](=O)[O-])c1	-0.3	-21.0*	-13.2	108.0	2.1	5.63	-0.84
O=C1Nc2ccccc2Nc2ccccc21	4.7	5.6	-12.8	102.5	3.9	.	.
CC(C)CN1C(=O)c2ccc(C(=O)Nc3ccncc3)cc2C1=O	-2.2	-24.9*	-3.8	72.2	-0.5	.	-9.15
CSc1nc2ccc(NC(=O)c3c(-c4ccccc4)noc3C)cc2s1	.	-21.4*	10.1	96.3	.	-20.8	.
CCc1ccc(C(=O)N2CCC(c3nc4ccccc4s3)CC2)cc1	-3.7	.	-3.2	109.8	0.6	.	.
C#CCOn1c(-n2nc(C)cc2C)nc2ccccc2c1=O	1.4	-0.5	26.6	76.6	-7.5	.	.
O=C(COC(=O)CCC(=O)c1ccc(F)cc1)NCCc1ccccc1	3.4	-21.1*	-25.5	111.0	-0.8	-10.7	.
COc1cc(/C=N/Nc2nc(N3CCCC3)nc(N3CCCC3)n2)ccc1O	-168.4	.	-3.8	105.3	2.4	.	.
COc1ccc(CN2C(=O)C3C4C=CC(C4)C3C2=O)cc1 (stereo not given)	.	1.3	14.5	82.0	.	.	.
O=C1[C@@H]2[C@@H](CC(COc3ccccc3)=C([C@H](O)c3ccccc3)[C@@H]2CO)C(=O)N1Cc1ccccc1	.	.	.	.	-2.5	.	.
Cc1ccccc1S(=O)(=O)N1CC(=O)N2[C@@H](CO)[C@@H](c3ccc(C#CC4CC4)cc3)[C@@H]2C1	.	1.1	.	.	.	.	.
CC(C)(C)c1ccc(Oc2ccc(NC(=O)c3ccco3)cn2)cc1	.	-15.3	378.4	92.2	.	.	.
COc1ccc(OC2C(=O)N(Cc3ccc4c(c3)OCO4)C2c2sccc2C)cc1 (stereo not given)	3.1	-21.8*	27.9	117.7	0.4	-12.9	.
O=C(O)CNC(=O)C(c1ccccc1)c1ccccc1	.	-16.9*	12.4	103.6	.	-6.8	-6.99
O=C(COC(=O)c1ccc(O)cc1)Nc1ccccc1	-0.2	-21.3*	-22.0	116.7	-0.9	-5.03	-0.613
O=C(NCC(c1ccco1)N1CCCC1)c1ccc(S(=O)(=O)Nc2ccc(F)cc2)cc1 (stereo not given)	0.7	8.5	-6.6	75.4	-4.6	.	.
